Assay results as given in ChEMBL document CHEMBL2163314, “Potent aminocyclitol glucocerebrosidase inhibitors are subnanomolar pharmacological chaperones for treating gaucher disease” (J Med Chem, 2012).
The source made the active and inactive calls. The rule behind the calls is not given here.

Columns and labels:
[1] = target: Lysosomal alpha-glucosidase (Homo sapiens) (UniProt P10253); assay: Inhibition of lysosomal alpha-glucosidase in human fibroblast at 50 uM after 24 hrs
Method in brief: (§1)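 Wild-type human fibroblasts (DMEM, 10% FBS, passages 14–30) were plated overnight, then exposed to compound in fresh medium for 24 h at 37 °C, 5% CO2. Lysosomal enzyme activity was then assayed in intact monolayers after the medium was removed. Triplicate determinations.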

[2] = target: T1, Alpha-galactosidase A (Homo sapiens) (UniProt P06280); assay: Inhibition of lysosomal alpha-galactosidase in human fibroblast at 50 uM after 24 hrs; method in brief: as §1
T1 sequence (whole entry): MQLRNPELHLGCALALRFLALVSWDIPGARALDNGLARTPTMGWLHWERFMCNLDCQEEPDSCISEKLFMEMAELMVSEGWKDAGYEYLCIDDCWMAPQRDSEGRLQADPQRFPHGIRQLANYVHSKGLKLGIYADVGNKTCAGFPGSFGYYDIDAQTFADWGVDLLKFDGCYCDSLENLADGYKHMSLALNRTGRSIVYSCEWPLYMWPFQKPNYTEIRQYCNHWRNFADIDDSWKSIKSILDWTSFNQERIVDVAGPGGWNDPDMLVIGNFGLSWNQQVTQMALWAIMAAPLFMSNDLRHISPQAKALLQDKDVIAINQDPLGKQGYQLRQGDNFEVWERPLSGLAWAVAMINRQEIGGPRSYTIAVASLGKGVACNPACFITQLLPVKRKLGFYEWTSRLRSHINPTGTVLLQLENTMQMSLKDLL

Oryza sativa = assay: Inhibition of rice alpha-glucosidase at 100 uM
Saccharomyces cerevisiae = assay: Inhibition of bakers yeast alpha-glucosidase at100 uM
[3] = target: Alpha-galactosidase (Coffea arabica) (UniProt Q42656); assay: Inhibition of green coffee beans alpha-galactosidase at 100 uM
Sequence of Alpha-galactosidase (Coffea arabica) (Q42656 16-378 limits assumed): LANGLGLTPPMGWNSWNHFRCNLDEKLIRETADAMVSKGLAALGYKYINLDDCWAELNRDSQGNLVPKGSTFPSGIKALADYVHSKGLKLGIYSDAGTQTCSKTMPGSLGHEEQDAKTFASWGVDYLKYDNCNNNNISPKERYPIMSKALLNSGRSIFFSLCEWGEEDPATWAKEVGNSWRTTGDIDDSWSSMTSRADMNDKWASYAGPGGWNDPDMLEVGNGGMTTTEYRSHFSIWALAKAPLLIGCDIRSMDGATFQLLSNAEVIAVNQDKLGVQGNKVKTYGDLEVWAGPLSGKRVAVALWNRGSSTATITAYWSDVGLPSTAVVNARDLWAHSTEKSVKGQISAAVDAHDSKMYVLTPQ

[4] = target: T2, Lysosomal acid glucosylceramidase (Homo sapiens, UniProt P04062); assay: Competitive inhibition of recombinant Imiglucerase using 4-methylumbelliferyl-beta-D-glucopyranoside as substrate preincubated for 30 mins before substrate addition at pH 5.2 by Lineweaver-Burk plot assay
T2 sequence (P04062 whole entry): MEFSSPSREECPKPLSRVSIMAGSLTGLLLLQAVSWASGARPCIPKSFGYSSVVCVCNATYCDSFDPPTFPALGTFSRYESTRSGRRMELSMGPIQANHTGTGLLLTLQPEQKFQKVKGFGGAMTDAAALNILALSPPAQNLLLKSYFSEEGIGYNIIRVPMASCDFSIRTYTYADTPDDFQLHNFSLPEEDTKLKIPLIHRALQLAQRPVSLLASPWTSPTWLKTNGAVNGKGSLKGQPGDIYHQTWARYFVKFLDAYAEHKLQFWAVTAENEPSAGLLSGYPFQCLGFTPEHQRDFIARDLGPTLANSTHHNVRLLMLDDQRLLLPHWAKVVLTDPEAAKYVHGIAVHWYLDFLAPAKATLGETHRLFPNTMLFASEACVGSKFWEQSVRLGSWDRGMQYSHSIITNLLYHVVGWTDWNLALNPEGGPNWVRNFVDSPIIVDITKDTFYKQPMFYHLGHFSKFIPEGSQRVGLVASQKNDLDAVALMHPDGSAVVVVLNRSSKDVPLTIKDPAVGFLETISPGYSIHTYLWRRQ

[5] = target: T2, Lysosomal acid glucosylceramidase; assay: Competitive inhibition of recombinant Imiglucerase using 4-methylumbelliferyl-beta-D-glucopyranoside as substrate preincubated for 30 mins before substrate addition at pH 7.0 by Dixon plot assay
[6] = target: T3, Non-lysosomal glucosylceramidase (Mus musculus) (UniProt Q69ZF3); assay: Inhibition of GBA2 activity in mouse tissue homogenate at 50 uM
T3 sequence (whole entry): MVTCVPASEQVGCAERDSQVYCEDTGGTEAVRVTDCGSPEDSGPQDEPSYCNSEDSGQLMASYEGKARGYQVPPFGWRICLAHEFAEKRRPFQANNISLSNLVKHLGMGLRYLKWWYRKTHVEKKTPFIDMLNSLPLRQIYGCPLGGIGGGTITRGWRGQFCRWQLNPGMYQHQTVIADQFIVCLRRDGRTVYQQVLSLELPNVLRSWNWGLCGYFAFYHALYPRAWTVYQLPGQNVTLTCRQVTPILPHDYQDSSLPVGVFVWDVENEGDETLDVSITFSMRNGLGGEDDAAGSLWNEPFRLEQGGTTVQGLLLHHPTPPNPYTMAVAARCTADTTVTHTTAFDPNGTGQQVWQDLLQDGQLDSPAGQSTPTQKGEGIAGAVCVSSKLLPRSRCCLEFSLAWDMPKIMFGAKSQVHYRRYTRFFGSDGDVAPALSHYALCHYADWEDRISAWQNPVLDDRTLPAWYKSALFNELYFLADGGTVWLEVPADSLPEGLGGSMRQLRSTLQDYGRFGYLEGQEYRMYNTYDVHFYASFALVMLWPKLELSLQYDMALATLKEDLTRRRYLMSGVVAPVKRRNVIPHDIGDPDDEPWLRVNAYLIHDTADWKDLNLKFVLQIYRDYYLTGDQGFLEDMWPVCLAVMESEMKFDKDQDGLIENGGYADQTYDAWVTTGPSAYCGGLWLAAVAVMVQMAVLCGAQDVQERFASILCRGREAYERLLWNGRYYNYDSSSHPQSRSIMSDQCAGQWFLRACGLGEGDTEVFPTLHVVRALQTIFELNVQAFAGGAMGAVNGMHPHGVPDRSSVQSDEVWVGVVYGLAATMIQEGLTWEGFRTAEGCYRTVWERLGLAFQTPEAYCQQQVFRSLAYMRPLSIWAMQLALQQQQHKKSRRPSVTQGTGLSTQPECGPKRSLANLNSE
Method in brief: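 Mouse tissue homogenates were used to separate nonlysosomal GBA2 from lysosomal GCase β-glucosidase activity. Compounds were screened at 50 and 5 μM with 3 mM substrate. Two independent experiments, each run in duplicate.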

[7] = target: T4, Ceramide glucosyltransferase (Mus musculus) (UniProt O88693); assay: Inhibition of GCS activity in mouse tissue homogenate at 250 uM
T4 sequence (whole entry): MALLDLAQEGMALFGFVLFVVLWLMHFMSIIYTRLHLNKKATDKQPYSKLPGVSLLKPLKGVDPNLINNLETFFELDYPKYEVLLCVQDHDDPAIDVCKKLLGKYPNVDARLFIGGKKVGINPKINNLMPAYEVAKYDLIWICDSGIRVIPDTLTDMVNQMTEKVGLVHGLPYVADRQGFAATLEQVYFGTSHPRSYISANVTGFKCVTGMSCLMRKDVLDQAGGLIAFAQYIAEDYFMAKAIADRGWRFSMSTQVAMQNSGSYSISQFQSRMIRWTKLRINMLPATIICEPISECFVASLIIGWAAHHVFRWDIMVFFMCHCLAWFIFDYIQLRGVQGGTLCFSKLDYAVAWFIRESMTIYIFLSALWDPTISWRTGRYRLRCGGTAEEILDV

[8] = target: T4, Ceramide glucosyltransferase (Mus musculus); assay: Inhibition of GCS activity in mouse tissue homogenate at 50 uM

Row | inhibition [7] | inhibition [8] | SMILES | inhibition [1] | inhibition [2] | inhibition (Oryza sativa) | inhibition (Saccharomyces cerevisiae) | inhibition [3] | IC50 [4] | IC50 [5] | inhibition [6]
1 |  |  | CCCCCCCCCO[C@H]1[C@@H](N)[C@H](O)[C@@H](O)[C@H](O)[C@H]1O.Cl | inactive | inactive | inactive | inactive | inactive | 450 nM | 120 nM | Active
2 |  |  | CCCCCCCCCN[C@@H]1[C@H](O)[C@H](O)[C@@H](O)[C@H](O)[C@H]1O.Cl | inactive | inactive | inactive | inactive | inactive | 80 nM | 25 nM | Active
3 | 56% | inactive | CCCCCCCCCN[C@H]1[C@H](O)[C@@H](O)[C@H](O)[C@@H](O)[C@H]1OCCCCCCCCC.Cl |  |  | inactive | inactive | inactive | 4 nM | 5 nM | Active
4 |  |  | CCCCCCCCCN[C@H]1[C@H](O)[C@@H](O)[C@H](O)[C@@H](O)[C@@H]1O | inactive | inactive | inactive | inactive | inactive | 3900 nM | 780 nM | Active
5 | 56% | inactive | CCCCCCCCCN[C@H]1[C@H](O)[C@@H](O)[C@H](O)[C@@H](O)[C@@H]1OCCCCCCCCC.Cl |  |  | inactive | inactive | inactive | 670 nM | 170 nM | Active
6 |  |  | CCCCCCCCCN[C@H]1[C@H](O)[C@@H](O)[C@H](O)[C@@H](O)[C@@H]1OC.Cl | inactive | inactive | inactive | inactive | inactive | 4400 nM | 670 nM | Active
7 | 56% | inactive | CCCCCCCCCN(CCCCCCCCC)[C@@H]1[C@H](O)[C@H](O)[C@@H](O)[C@H](O)[C@H]1O.Cl |  |  | inactive | inactive | inactive | 1720 nM | 530 nM | Active
8 |  |  | CCCCCCCCCN[C@@H]1[C@H](O)[C@@H](O)[C@H](O)[C@@H](O)[C@@H]1O | inactive | inactive | inactive | inactive | inactive | 52600 nM | 24900 nM | 92%
9 |  |  | CCCCCCCCCN[C@H]1[C@H](O)[C@@H](O)[C@H](O)[C@@H](O)[C@H]1OC.Cl | inactive | inactive | inactive | inactive | inactive | 130 nM | 19 nM | Active
